GASC1 inh: KDM4C (human) demethylase inhibition; Q9H3R0; 0.15% of 96,000 active; AID 720574; GST-KDM4C 2-372, H3K9me3 peptide, LANCE TR-FRET; inhibition, % at 12.5 µM;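 active = mean replicate inhibition above about 25%, with at least 55% of replicates also reaching it, limit read from the data, passing the limit was not always enough; inconclusive = only one of those two conditions met; inactive = neither condition met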
Target sequence (Q9H3R0 2-372 limits assumed): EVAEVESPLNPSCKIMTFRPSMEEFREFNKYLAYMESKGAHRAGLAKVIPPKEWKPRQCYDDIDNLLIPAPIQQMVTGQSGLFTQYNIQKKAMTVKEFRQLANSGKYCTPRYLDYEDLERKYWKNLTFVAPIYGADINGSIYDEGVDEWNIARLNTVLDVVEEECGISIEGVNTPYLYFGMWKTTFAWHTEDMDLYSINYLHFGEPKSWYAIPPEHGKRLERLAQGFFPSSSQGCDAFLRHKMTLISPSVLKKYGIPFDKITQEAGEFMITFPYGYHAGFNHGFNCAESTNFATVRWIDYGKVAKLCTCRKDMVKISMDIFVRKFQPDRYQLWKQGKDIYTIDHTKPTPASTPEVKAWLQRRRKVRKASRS
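System: N-terminal GST-fused human GASC-1 (KDM4C) fragment, residues 2-372; amount: enzyme final amount 10 nM; incubation: reaction 30 min RT, detection step 1 h RT; medium: HEPES buffer, pH 7.5, plus ascorbate; technique: LANCE TR-FRET, Eu antibody, ULight-streptavidin, EDTA, ex 340 nm, em 618/671 nm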
T cruzi growth-1: inhibitors of T. cruzi proliferation. T. cruzi beta-gal in NIH3T3, GalScreen luminescence, 90 h. inhibition, % at 8.34 µM. 5.9% of 77,000 active;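 active = mean inhibition above about 93%, with at least 55% of replicates each passing it, limit read from the data, passing the limit was not always enough; inconclusive = only one of those two conditions holds; inactive = neither condition holds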
IDH1 R132H inh: IDH1 R132H (human) inhibition; O75874; AID 624101; IDH1 R132H reductase, diaphorase/resazurin fluorescence, 60 min; inhibition, % at 10 µM; 0.18% of 70,000 active; in the data active = inhibition above about 34%; inconclusive = no clear call, values can overlap the other calls; inactive = below about 11%
Target sequence (O75874 whole entry R132H): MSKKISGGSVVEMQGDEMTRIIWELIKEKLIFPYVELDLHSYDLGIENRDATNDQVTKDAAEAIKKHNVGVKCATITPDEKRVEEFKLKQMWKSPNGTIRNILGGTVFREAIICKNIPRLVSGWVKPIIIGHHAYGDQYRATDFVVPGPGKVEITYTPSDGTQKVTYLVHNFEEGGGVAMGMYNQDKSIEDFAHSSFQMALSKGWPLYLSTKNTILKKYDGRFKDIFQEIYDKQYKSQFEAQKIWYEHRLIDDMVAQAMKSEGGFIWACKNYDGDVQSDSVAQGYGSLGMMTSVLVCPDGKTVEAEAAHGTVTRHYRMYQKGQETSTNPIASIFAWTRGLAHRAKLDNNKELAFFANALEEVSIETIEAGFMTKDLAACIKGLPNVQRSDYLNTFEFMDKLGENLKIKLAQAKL
Pf Dd2 inh: P. falciparum Dd2 growth inhibition | SYBR Green, 72 h; active compounds read low | activity change, % at 10 µM | 2.3% of 94,000 active | AID 1159554; in the data active = activity change below about -80%; inconclusive = no clear call, values can overlap the other calls
T cruzi growth-2: inhibitors of T. cruzi proliferation; shares compounds with T cruzi growth-1; T. cruzi beta-gal in NIH3T3, GalScreen luminescence, 90 h; inhibition, % at 8.35 µM; 72% of 5,600 active; AID 651739;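 active = mean replicate inhibition above about 95% and at least 55% of replicates individually reaching it, limit read from the data; inconclusive = only one of the two criteria is met; inactive = neither criterion is met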
T cruzi growth-3: inhibitors of T. cruzi proliferation | inhibition, % at 2.09 µM | T. cruzi beta-gal in NIH3T3, GalScreen luminescence, 90 h | 21% of 5,600 active | shares compounds with T cruzi growth-1 | AID 651740;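 active = mean inhibition above about 95%, with at least 55% of replicates also reaching it, limit read from the data; inconclusive = meets just one of the two conditions; inactive = meets neither condition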
3T3 cytotox: cytotoxicity in mouse NIH/3T3 fibroblasts; shares compounds with T cruzi growth-1; NIH/3T3 viability, CellTiter-Glo ATP luminescence, 90 h; cytotoxicity (signal decrease), % at 8.35 µM; 14% of 5,600 active; AID 651742;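 active = mean signal decrease across replicates above about 35% based on untreated-well scatter, with enough replicates individually passing, limit read from the data; inconclusive = no rule stated though some were filed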
3T3 cytotox 2: kills mouse NIH/3T3 fibroblasts; inhibition, % at 24.9 µM; 56% of 5,600 active; NIH/3T3 viability, CellTiter-Glo ATP luminescence, 90 h; AID 651744; shares compounds with T cruzi growth-1;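 active = mean loss of cell viability signal at or above a set limit, and enough replicates individually reaching it; inconclusive = meets only the mean limit or only the replicate share; inactive = meets neither condition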
Of the large screens only hits and unclear results are named; the others gave an inactive call (follow-up assays come after a bar, where shown). Compounds with a hit are over-represented: about 5.8% of the library has one in this group of screens.

C[C@H]1CCCCO[C@H](CN(C)C)[C@@H](C)CN([C@@H](C)CO)C(=O)c2cc(NC(=O)Nc3cccc4ccccc34)ccc2O1	none
C[C@H]1CN([C@@H](C)CO)S(=O)(=O)c2ccc(-c3ccccc3)cc2O[C@@H]1CN(C)C(=O)Nc1ccccc1F	none
CC1OC(c2cc3oc(-c4ccccc4)cc(=O)c3c(O)c2O)CC(O)C1O (configuration not stated)	none (no result: GASC1 inh, T cruzi growth-1, Pf Dd2 inh)
COc1ccc(NC(=O)N2[C@@H]3CNC[C@H]2C3c2ccc(-c3ccc(OC)cc3)cc2)cc1 (some centres not stated)	none (no result: T cruzi growth-1, IDH1 R132H inh)
C[C@@H]1CCCCO[C@@H](CN(C)C(=O)Nc2cccc3ccccc23)[C@H](C)CN([C@H](C)CO)C(=O)c2cc(N(C)C)ccc2O1	T cruzi growth-1 102 | T cruzi growth-2 97 | T cruzi growth-3 inactive | 3T3 cytotox inactive | 3T3 cytotox 2 inactive
C[C@@H]1CN([C@@H](C)CO)C(=O)c2c(c3ccccc3n2C)-c2ccccc2CO[C@@H]1CN(C)S(=O)(=O)c1ccc(Cl)cc1	T cruzi growth-1 100, Pf Dd2 inh -87 | T cruzi growth-2 98 | T cruzi growth-3 102 | 3T3 cytotox inactive | 3T3 cytotox 2 66
O=C(C[C@@H]1CC[C@@H]2[C@H](COC[C@@H](O)CN2C(=O)Nc2ccc(Cl)c(Cl)c2)O1)NCc1ccc(Cl)cc1	none (no result: IDH1 R132H inh)
C[C@@H]1CN([C@@H](C)CO)C(=O)c2cc(NC(=O)Nc3ccc4c(c3)OCO4)ccc2O[C@@H](C)CCCCO[C@H]1CN(C)Cc1ccc2c(c1)OCO2	none (no result: IDH1 R132H inh)
C[C@H](CO)N1C[C@H](C)[C@H](CN(C)Cc2ccc3c(c2)OCO3)Oc2ncc(/C=C/c3ccccc3)cc2C1=O	T cruzi growth-1 111.4 | T cruzi growth-2 97.8 | T cruzi growth-3 inactive | 3T3 cytotox inactive | 3T3 cytotox 2 103.3
CO[C@H](CN(C)C(=O)Nc1ccc(Cl)cc1)[C@@H](C)CN(Cc1ccccc1Cl)[C@H](C)CO	T cruzi growth-1 102 | T cruzi growth-2 106 | T cruzi growth-3 inactive | 3T3 cytotox inactive | 3T3 cytotox 2 77
N#Cc1cccc(-c2ccc3c(c2)[C@H]2[C@H](CCN2S(=O)(=O)c2cccc(F)c2)[C@H](CO)N3)c1	T cruzi growth-1 102.6 (no result: IDH1 R132H inh) | T cruzi growth-2 98.9 | T cruzi growth-3 inactive | 3T3 cytotox inactive | 3T3 cytotox 2 inconclusive
Cc1ccc(S(=O)(=O)N(C)C[C@@H]2OCCCC[C@@H](C)Oc3ccc(NC(=O)c4ccccc4)cc3C(=O)N([C@@H](C)CO)C[C@H]2C)cc1	T cruzi growth-1 100.1, Pf Dd2 inh -81.2 | T cruzi growth-2 107.8 | T cruzi growth-3 inactive | 3T3 cytotox inactive | 3T3 cytotox 2 30.9
COc1cc(O)c(C(=O)CCc2ccc(OC)c(OC)c2)c(OC)c1	none (no result: GASC1 inh, T cruzi growth-1, Pf Dd2 inh)
O=C(CSc1nc2ccccc2[nH]1)Nc1ccc(Cl)c(Br)c1	none (no result: GASC1 inh, T cruzi growth-1, Pf Dd2 inh)
Cc1ccc(NC(=O)CC2NC3CCCCC3NC2=O)cc1Cl (configuration not stated)	none (no result: GASC1 inh, T cruzi growth-1, Pf Dd2 inh)
OC[C@@H]1[C@@H](c2ccc(/C=C/c3ccccc3)cc2)[C@H]2CN(Cc3ccncc3)CCCCN12	T cruzi growth-1 97 (no result: IDH1 R132H inh) | T cruzi growth-2 105 | T cruzi growth-3 inactive | 3T3 cytotox 46 | 3T3 cytotox 2 102
O=C(NCC[C@H]1CC[C@H](NS(=O)(=O)c2cccc(Cl)c2)[C@@H](CO)O1)c1cnccn1	T cruzi growth-1 144 | T cruzi growth-2 inactive | T cruzi growth-3 inactive | 3T3 cytotox inactive | 3T3 cytotox 2 inactive
Cc1ccc(NC(=O)CSc2nnc(C)n2-c2ccccc2)cc1C	none (no result: GASC1 inh, T cruzi growth-1, Pf Dd2 inh)
C[C@@H]1CN([C@@H](C)CO)C(=O)c2c(c3ccccc3n2C)-c2ccccc2CO[C@@H]1CN(C)Cc1cccnc1	T cruzi growth-1 135 | T cruzi growth-2 99 | T cruzi growth-3 inactive | 3T3 cytotox inactive | 3T3 cytotox 2 69
C[C@@H]1CN([C@H](C)CO)C(=O)c2cc(NC(=O)Nc3cccc4ccccc34)ccc2O[C@@H]1CN(C)Cc1ccc(Oc2ccccc2)cc1	T cruzi growth-1 117 | T cruzi growth-2 101 | T cruzi growth-3 inactive | 3T3 cytotox 41 | 3T3 cytotox 2 inconclusive
C/C=C/c1ccc([C@H]2[C@@H](CO)N3CCCCN(S(=O)(=O)c4ccc(OC)cc4)C[C@H]23)cc1	none (no result: IDH1 R132H inh)
Cc1nc(SCC(=O)c2cc3ccccc3oc2=O)c(C(N)=O)c(C)c1C	none (no result: GASC1 inh, T cruzi growth-1, Pf Dd2 inh)
C[C@H]1CN([C@@H](C)CO)C(=O)c2c(c3ccccc3n2C)-c2ccccc2CO[C@@H]1CN(C)S(=O)(=O)c1ccsc1	T cruzi growth-1 114, Pf Dd2 inh -80 (no result: IDH1 R132H inh) | T cruzi growth-2 107 | T cruzi growth-3 inactive | 3T3 cytotox inactive | 3T3 cytotox 2 inactive
C[C@H](CO)N1C[C@H](C)[C@H](CN(C)C(=O)Nc2ccccc2)OCCCC[C@H](C)Oc2ccc(NS(=O)(=O)c3ccc(Cl)cc3)cc2C1=O	GASC1 inh 79, T cruzi growth-1 124 (no result: IDH1 R132H inh) | T cruzi growth-2 110 | T cruzi growth-3 inactive | 3T3 cytotox inactive | 3T3 cytotox 2 inactive
C[C@H]1CN([C@@H](C)CO)S(=O)(=O)c2ccc(/C=C/c3ccccc3)cc2O[C@H]1CN(C)C(=O)c1ccncc1	T cruzi growth-1 106 | T cruzi growth-2 109 | T cruzi growth-3 inactive | 3T3 cytotox 44 | 3T3 cytotox 2 70
CCOC(=O)c1ccc(NC(=O)C2C3CCC(C3=C(C)C)C2C(=O)O)cc1 (configuration not stated)	none (no result: GASC1 inh, T cruzi growth-1, Pf Dd2 inh)
O=S(=O)(c1ccc(F)cc1)N1CCCCN2[C@H](C1)[C@H](c1ccc(-c3ccccc3)cc1)[C@@H]2CO	none (no result: IDH1 R132H inh)
CC(C)NC[C@@H]1[C@H](c2ccc(C3=CCCCC3)cc2)[C@H](CO)N1C(=O)NC(C)C	T cruzi growth-1 121 (no result: IDH1 R132H inh) | T cruzi growth-2 106 | T cruzi growth-3 98 | 3T3 cytotox inactive | 3T3 cytotox 2 105
[O-][NH2+]c1ccc(O)c2ncccc12	none (no result: GASC1 inh, T cruzi growth-1, Pf Dd2 inh)
COc1ccccc1-c1ccc2c(c1)O[C@H](CN(C)C(=O)c1ccncc1)[C@@H](C)CN([C@H](C)CO)S2(=O)=O	none
Cc1ccc(-c2ccc([C@H]3[C@H]4CN(C(=O)Nc5cccc(F)c5)CCCCN4[C@H]3CO)cc2)cc1	none (no result: IDH1 R132H inh)
C[C@@H]1CN([C@H](C)CO)C(=O)c2cccc(NC(=O)c3ccncc3)c2O[C@H]1CN(C)Cc1ccc2c(c1)OCO2	T cruzi growth-1 98 | T cruzi growth-2 inactive | T cruzi growth-3 inactive | 3T3 cytotox inactive | 3T3 cytotox 2 inactive
C[C@H](CO)N1C[C@H](C)[C@H](CN(C)C(=O)Nc2cccc(Cl)c2Cl)OCc2ccccc2-c2c(n(C)c3ccccc23)C1=O	none (no result: T cruzi growth-1, IDH1 R132H inh)
COCC(=O)N1CCCCN2[C@H](C1)[C@H](c1ccc(C#Cc3ccc(OC)cc3)cc1)[C@@H]2CO	T cruzi growth-1 105 (no result: IDH1 R132H inh) | T cruzi growth-2 95 | T cruzi growth-3 inactive | 3T3 cytotox inactive | 3T3 cytotox 2 89
O=C(C1CCCC1)N1C[C@H]2[C@@H](c3ccccc31)[C@H](CO)N2C(=O)c1ccccc1F	T cruzi growth-1 100 (no result: IDH1 R132H inh) | T cruzi growth-2 inactive | T cruzi growth-3 inactive | 3T3 cytotox inactive | 3T3 cytotox 2 inconclusive
